The subject of one data set is Mcl-1. Particulars: cited from earlier work.
A further data set relates to H1299. To be noted: cited from earlier work.
The test system of another data set is PC3ML cells. The data set can be described thus: Cell viability, ATP-LITE assay. The data set is classed as cell-based. Particulars: Homo sapiens, PC3-ML, 72 h, read-out: PC3ML EC50. In outline:
(§1)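 Human cancer cells are grown in F12 or RPMI1640 medium with 5 mM L-glutamine, 5% FBS and penicillin/streptomycin. Cells are seeded at densities chosen by doubling time. Fresh 5% serum medium is added, and test compound is applied 24 h after seeding at varied concentrations in 0.1% DMSO. After 72 h, ATP is read with ATP-LITE reagent and normalized to DMSO-treated controls.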

Data set [1] deals with H460 human lung cancer cell line. The data set can be described thus: Cell viability, ATP-LITE assay. To be noted: NCI-H460, 72 h, read-out: H460 EC50. The data set is classed as cell-based. In outline:
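H460 cells were grown in F12 or RPMI1640 with 5 mM L-glutamine, 5% FBS and penicillin/streptomycin, then plated at 2000 cells/well. After 24 h, fresh 5% medium was added, followed by test compound at final concentrations in 0.1% DMSO. Viability was read with ATP-LITE after 72 h of treatment, and data were normalized to DMSO-treated cells.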

Data set [2] concerns RS11846 human lymphoma cell line. Description: Cell viability, ATP-LITE assay. The data set is classed as cell-based. To be noted: 72 h, read-out: RS11846 EC50 (ATP-LITE assay). In outline: as §1
Data set [3] has the same test system. Description: Apoptosis, Annexin V-FITC and propidium iodide assay. The class given is cell-based. To be noted: read-out: RS11846 EC50 (Annexin V-FITC and propidium iodide assay).
Data set [4] is described as follows: Liver microsomal stability. The class given is in vitro ADME. To be noted: rat, microsomes, 4 µM, pH 7.4.
The next data set can be described thus: Plasma stability. The data set is classed as in vitro ADME. To be noted: rat, 100 µM.
The subject of another data set is H1299 cells. Description: Cell viability, ATP-LITE assay. The data set is classed as cell-based. To be noted: Homo sapiens, NCI-H1299, 72 h, read-out: H1299 EC50.

For orientation: EC50 means the concentration that produces a half-maximal response.

Turning to `CN(C)CC[C@H](CSc1ccccc1)Nc1ccc(S(=O)(=O)NC(=O)c2ccc(N3CCN(Cc4ccccc4-c4ccc(Cl)cc4)CC3)cc2)cc1[N+](=O)[O-]` [ABT-737], the “effectiveness against Mcl-1” value in the data set on Mcl-1 was “not effective”. In addition, the “killing Mcl-1 overexpressing cell lines such as the H1299” value in the data set on H1299 was “not effective”.
As to `Cc1cc2c(C(C)C)c(O)c(O)cc2c(O)c1-c1c(C)cc2c(C(C)C)c(O)c(O)cc2c1O` [Apogossypol], the EC50 in the data set with PC3ML cells stood at 10.3 µM; in [1] it was 5.8 µM; in data set [2] it was 5 µM; in [3], 8.6 µM. In addition, in data set [4], the “Microsomal Stability (T=1 hr)” value stood at 60%. In addition, in the data set “Plasma stability”, the “Plasma Stability (T=1 hr)” value came to 53%.
Consider `Cc1cc2c(C(C)C)c(O)c(O)c(C=O)c2c(O)c1-c1c(C)cc2c(C(C)C)c(O)c(O)c(C=O)c2c1O` [Gossypol], for which the half-maximal effective concentration (EC50) with PC3ML cells is 3.1 µM; in data set [1], 3 µM; in the data set with H1299 cells, 6 µM; in [2] it was 2.2 µM; in data set [3] it was 4.23 µM.

The record behind these values is paper PMC2750823 (Molecular cancer therapeutics, 2009).
